An excerpt weighted towards active compounds, which were near 5.9% of everything screened.
Cav32 inh – inhibitors of human Cav3.2 T-type calcium channel; Cav3.2-expressing cells, Fluo-4 calcium fluorescence FDSS; hits give low values; O95180; hit rate 4% among 100,000; B-score at 10 µM; AID 449739;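 active = single-dose well whose peak fluorescence ratio is a statistical outlier from its plate by either plate-standardised score or position-corrected B-score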
Measles CPE – protection of cells from measles virus. hit rate 1.5% among 140,000. protection (pct of control), % at 4 µM. Measles virus-infected cells, CPE protection, absorbance. AID 841; in the data active = protection mostly above about 24%, no sharp cut-off; inactive = mostly below about 26%
HIV Rev-RRE inh – inhibitors of HIV-1 Rev-RRE RNA interaction; P05866; Rev peptide-RRE RNA binding, FRET; inhibition, % at 8 µM; hit rate 0.79% among 97,000;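 active = inhibition above the screen-wide mean plus 3 SD, cut at about 35% in these data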;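 also: 0% = median DMSO wells and 100% = median Neomycin B control wells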
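Assay system: labelled RRE RNA duplex and labelled Rev peptide / Medium: HEPES pH 7.5 salt buffer with EDTA / Reagent: labelled Rev peptide / Schedule: 5 + 15 min at 25 °C / Signal: FRET, excitation 480 nm, emission 540 nm donor and 671 nm acceptor / Benchmarks: DMSO and neomycin B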
Phagocytosis inh – inhibitors of macrophage phagocytosis | J774A.1 macrophage IgG-bead phagocytosis, imaging | inhibition, % at 5 µM | hit rate 0.07% among 110,000 | AID 1029;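 active = inhibition above the mean of the plate negative controls plus 5 SD, cut at about 13% in these data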;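 also: phagocytic index as fraction of beads internalized from green versus red external bead signal; plate controls were DMSO negative control for no effect and cytochalasin-D positive control for full effect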
PTK2B oligo ant – Pyk2 (human) oligomerization antagonism. z-score (the deposit names both 25 µM and 10 µM). hit rate 0.83% among 99,000. AID 1347419. Q14289. Q293 cells, Pyk2 FERM NanoBiT luminescence; hits give low values;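 active = Z-score of -3 or lower, scaled per plate to the spread of control and sample wells; inactive = z-score above -3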;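 also: negative z-score means lost luminescence so less FERM oligomerization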
hDAT+cocaine – changed human dopamine transporter uptake under cocaine IC80 | Q01959 | LLC-PK1 hDAT cells, [14C]-dopamine uptake with cocaine IC80; actives deviate in either direction | B-score at 10 µM | hit rate 1.3% among 110,000 | AID 449768;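 active = Z score or B-score, a plate-position-corrected score, falls beyond the plate's 99.7% confidence bounds, in either direction; inactive = both scores lie inside the 99.7% bounds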;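 also: scored against the spread of the other compound wells on the same plate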
Target sequence (Q01959 whole entry, looked up): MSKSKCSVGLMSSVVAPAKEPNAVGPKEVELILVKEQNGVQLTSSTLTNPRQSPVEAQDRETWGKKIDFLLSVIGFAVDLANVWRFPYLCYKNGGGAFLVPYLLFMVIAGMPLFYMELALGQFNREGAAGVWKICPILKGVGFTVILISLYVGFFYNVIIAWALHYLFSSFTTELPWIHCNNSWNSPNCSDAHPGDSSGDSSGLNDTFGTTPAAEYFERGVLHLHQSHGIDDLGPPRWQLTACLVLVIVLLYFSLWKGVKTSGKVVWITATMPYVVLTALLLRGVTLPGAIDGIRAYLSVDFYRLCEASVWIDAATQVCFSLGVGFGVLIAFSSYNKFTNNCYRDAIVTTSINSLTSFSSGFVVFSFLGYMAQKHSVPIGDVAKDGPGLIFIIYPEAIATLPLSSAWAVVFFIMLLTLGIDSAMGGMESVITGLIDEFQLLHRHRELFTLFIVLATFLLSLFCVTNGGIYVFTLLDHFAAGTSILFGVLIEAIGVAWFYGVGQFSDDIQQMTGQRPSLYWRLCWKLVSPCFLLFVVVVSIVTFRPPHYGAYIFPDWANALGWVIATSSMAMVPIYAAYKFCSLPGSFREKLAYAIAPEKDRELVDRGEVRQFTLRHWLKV
* = called active by the depositor; / = no result given; [ ] = remark or other dose.

SMILES	Cav32 inh	Measles CPE	HIV Rev-RRE inh	Phagocytosis inh	PTK2B oligo ant	hDAT+cocaine
CC(=O)Nc1ccc(S(=O)(=O)Nc2nc3ccccc3nc2N2CCCCCC2)cc1	-3.3	8	9	/	-0.54	0.27
Cc1ccccc1NC(=O)C1Cc2ccccc2CN1C(=O)OCc1ccccc1 (configuration not stated)	/	9	/	/	/	/
Cc1cccn2c(=O)c3cc(C#N)c(=NC(=O)c4ccncc4)n(CCCOC(C)C)c3nc12	-0.77	17	22	1	3.1	2.4*
CCOc1ccc(Br)cc1S(=O)(=O)Nc1ccc(N2CCOCC2)cc1	0.14	77*	5	0	-0.12	-0.24
CCOC(=O)c1c(C)[nH]c(C(=O)CN2C(=O)NC(CC)(c3ccccc3)C2=O)c1C (configuration not stated)	-5.7*	4	9	2	-0.34	1.1
CCOc1ccc(N(CC(=O)N2CCN(c3ccccc3)CC2)S(=O)(=O)c2c(C)noc2C)cc1	-1.9	11	8	0	/	0.66
O=C(NCCc1ccccc1F)[C@@H]1CSC2c3ccccc3C(=O)N21 (some centres not stated)	-8.2*	14	3	-1	0.26	-1
O=C(CCc1nc(-c2ccccc2)c(-c2ccccc2)o1)OCc1ccc(Br)cc1	-3.5	7	10	0	0.28	-0.056
CCOC(=O)c1cnc2ccc(C)cc2c1Nc1ccc(N2CCOCC2)cc1	-0.028	7	-4	-1	-3*	1.4
C/C(=N\OCC(=O)N/N=C/c1ccccc1O)c1cccs1	-4.3*	33	10	-3	-0.03	-0.21
COc1ccc(C2C(C#N)=C(C)NC3=C2C(=O)c2ccccc23)cc1 (configuration not stated)	-1.1	9	5	1	0.41	-0.38
O=C(Nc1cccc(NC(=O)c2ccc(-c3ccc(Br)cc3)o2)c1)c1ccco1	-3.4	6	-1	/	-2.3	0.0045
Cc1ccc(CNc2ccc(S(=O)(=O)N3CCOCC3)cc2[N+](=O)[O-])cc1	/	5	/	-9	/	/
Cc1ccc(C)c(NC(=S)N(CCc2nc3cc(C)c(C)cc3[nH]2)Cc2cccnc2)c1	-1.2	7	-2	/	-0.9	0.18
COc1cc(-c2cc(C(=O)N3CCN(c4ccccn4)CC3)c3ccccc3n2)cc(OC)c1OC	-0.013	13	7	/	-0.37	3.7*
O=S(=O)([O-])CCC[n+]1c(SCCCS(=O)(=O)O)sc2ccc(Cl)cc21	/	35*	/	-11	/	/
Fc1ccc(CNC(=S)Nc2ccc(Cl)cc2)cc1	-4.3*	4	-7	/	0.09	-0.48
CCc1ccccc1N1CCN(S(=O)(=O)c2cc(OC)ccc2OC)CC1	-2.6	20	8	0	-3.3*	0.047
C/C=C\C=C\C(=O)N1CC2(CC(c3cccc(NC(=O)CC)c3)=NO2)C[C@H]1C(N)=O (some centres not stated)	1.4	/	/	/	/	-0.17
CC(C)CNS(=O)(=O)c1ccc(CCC(=O)Nc2cc(Cl)ccc2Oc2ccccc2)cc1	-6.2*	2	6	-1	1.1	0.74
Cc1ccc(C)c(N2CCN(C(=O)Cn3c(=O)[nH]c4ccsc4c3=O)CC2)c1	-1.5	9	6	0	-1.5	1.4
COc1ccc(N2C(=O)CCC(C(=O)NCCN3CCOCC3)C2c2ccc(OC)c(OC)c2)cc1 (configuration not stated)	/	21	/	44*	0.14	-0.13
COC(=O)c1cc(-c2ccccc2)sc1NC(=O)CN1C(=O)c2ccccc2C1=O	-1.6	10	14	/	-2.1	-0.0069
CCOC(=O)c1sc(SCc2ccccc2)c2c1CC(C)(C)CC2=O	-1.2	/	/	/	/	1.1
CCCc1nnc(NC(=O)c2ccc(N3C(=O)C4C5C=CC(C5)C4C3=O)cc2)s1 (configuration not stated)	-0.1	22	2	-2	-3.2*	-0.31
SMILES	Cav32 inh	Measles CPE	HIV Rev-RRE inh	Phagocytosis inh	PTK2B oligo ant	hDAT+cocaine
COC(=O)c1cc(=O)n(Cc2ccco2)c(=Nc2ccc(F)c(Cl)c2)s1	-1.9	12	15	0	/	-0.73
O=C(COC(=O)c1ccc2ccccc2c1)NCCCc1ccccc1	/	13	/	-8	/	/
C=CCn1c(SCC(=O)N2CC(=O)Nc3ccccc32)nc2scc(-c3ccccc3)c2c1=O	-7.2*	81*	11	-6	-2.4	1.4
CC1(C(=O)NCCCNc2ncc(C(F)(F)F)cc2Cl)C=CC2(CCCCC2)N1C(=O)c1ccccc1 (configuration not stated)	-2.8	/	/	/	/	-0.34
CCC(=O)Nc1cc(C)c(NC(=O)CCc2ccccc2)cn1	0.24	3	38*	-2	0.19	-0.94
O=C(/C=C/c1ccccc1)NC(NC(=S)Nc1cccc(O)c1)C(Cl)(Cl)Cl (configuration not stated)	/	13	/	-6	/	/
COCCN1C=C(C(=O)OC)C(c2cc(Br)c(OC)c(OC)c2)C(C(=O)OC)=C1	-0.34	9	2	0	-3.4*	0.8
CCN(CC)C(=O)c1cnn(-c2ccccc2)c1NC(=O)c1cccs1	0.56	15	-2	/	0.66	-1.1
Cc1cc(C(=O)Nc2nc3c(s2)CCCC3)no1	-0.68	3	0	3	-0.48	0.25
CSc1oc(-c2ccco2)nc1S(=O)(=O)c1ccc(Br)cc1	-1.8	9	/	-2	/	-0.45
C=CCOc1ccc(Br)cc1/C=N/O	-3.9*	13	9	-1	-1.1	0.38
O=C(COC(=O)c1cccs1)Nc1nc(-c2ccccc2)cs1	/	17	/	-4	/	/
Cn1cccc1Cc1nnc(SCC(=O)Nc2ccccc2F)n1-c1ccc(F)cc1	-2.4	11	2	0	/	-0.98
CC(=O)Nc1ccc(S(=O)(=O)NCCSCc2c(Cl)cccc2Cl)cc1	-5.1*	19	8	0	-0.19	2
O=C1/C(=C\c2ccco2)SC(=S)N1c1ccc(O)cc1	/	39*	/	0	/	/
Cc1ccc(-n2c(=O)[nH]cc(C(=O)Nc3ccc4c(c3)OCCO4)c2=O)cc1C	0.81	6	4	0	-2.3	-0.071
COc1ccccc1N1CCN(S(=O)(=O)c2cc(C)sc2C)CC1	-1.6	13	8	/	/	-0.2
CC1CC(C)CN(C(=O)Cn2c(SCC(=O)N3CCc4ccccc4C3)nc3ccccc32)C1 (configuration not stated)	-8.4*	16	-1	/	-1.1	-0.2
CCOC(=O)Cn1c(S(=O)(=O)Cc2ccccc2)nc2ccccc21	0.82	18	4	0	/	0.34
COc1ccccc1OCC(=O)Nc1ccc(S(=O)(=O)NC(C)=O)cc1	0.27	2	0	/	0.2	-0.31
O=C(CN1CCC(n2nnc3cc(F)ccc32)CC1)Nc1ccc2c(c1)CCC2	-5.6*	4	10	-1	0.58	0.93
Cc1cc(Cl)ccc1OCC(=O)N1CC(C)CC(C)C1 (configuration not stated)	-5.3*	6	12	-1	-0.23	0.58
CC(=O)Nc1ccc(SCC(=O)c2cc(C)n(CC(F)(F)F)c2C)cc1	-0.36	23	1	-1	-1.1	1
Cc1cc(C(=O)Nc2ccc(S(=O)(=O)N3CCCC3)cc2)cs1	-0.42	53*	6	-4	-1.4	0.43
Cc1ccc(N2C(=O)[C@@H]3[C@H](C2=O)[C@H]2C=C(C(=O)c4ccccc4)C=CN2[C@@H]3C(=O)c2ccc(Cl)cc2)cc1	/	10	/	0	/	/
Cc1cc(C)c2nc(N3CCC(C(=O)N4CCN(C(=O)c5ccco5)CC4)CC3)sc2c1	-0.45	7	-6	-2	2.3	3.7*
